# Bioassay records (PubChem)
# An excerpt weighted towards active compounds, which were near 2.4% of everything screened.
# Scp1 inh – Scp-1 phosphatase inhibitors, primary screen, biochemical, colorimetric, uHTS; 0.88% of 340,000 active; Carboxy-terminal domain RNA polymerase II polypeptide A small phosphatase 1 (Homo …; inhibition, % at 20 µM; Recombinant Scp1, phosphopeptide, malachite green phosphate absorbance;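 active = inhibition above about 50% at 20 µM, limit read from the data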;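 note: plate controls were DMSO wells with enzyme for no effect and wells lacking enzyme for full effect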
# Target sequence (Q9GZU7 76-261 limits assumed): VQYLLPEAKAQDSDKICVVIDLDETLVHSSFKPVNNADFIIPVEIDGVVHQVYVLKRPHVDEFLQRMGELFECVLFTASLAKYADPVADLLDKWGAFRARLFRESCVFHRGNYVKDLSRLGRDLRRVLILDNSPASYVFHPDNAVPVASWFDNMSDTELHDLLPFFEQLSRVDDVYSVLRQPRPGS
#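 Test system – truncated SCP-1 phosphatase (76-261aa) · Reagent – Phosphorylated 17-residue peptide substrate · Incubation – 45 min room-temperature reaction, 5 min colour, 30 min stabiliser · Detection – colorimetric phosphate reagent with accelerator and stabiliser, absorbance at 630 nm · Measure – % inhibition at 20 µM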
# STEP inh – STEP phosphatase inhibitors, primary screen, biochemical, fluorescence intensity, uHTS; inhibition, % at 20 µM; recombinant STEP, OMFP fluorogenic substrate; 0.25% of 360,000 active;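 active = inhibition at 20 µM, scaled per plate between control wells, above about 37%, limit read from the data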;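 note: 0% = DMSO with enzyme and substrate and 100% = substrate only without enzyme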
#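 System: isolated STEP enzyme; schedule: 20 min enzyme reaction at room temperature, protected from light; medium: Bis-Tris buffer pH 6.0, 2.5 mM DTT, 0.005% Tween 20; signal: fluorescence, 480/540 nm; dosing: single compound dose of 20 µM, 1% DMSO final; also added: OMFP substrate, 25 µM final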
# SUMO1 PPI mod – modulators of SUMO1 protein-protein interactions, primary screen, biochemical, uHTS; Small ubiquitin-related modifier 1 (Homo sapiens), P63165; SUMO1 binding to a labelled peptide, TR-FRET, 1 h; inhibition, % at 20 µM; 0.33% of 360,000 active; AID 602429, 2012; in the data active = inhibition above about 37%
# Target sequence (P63165 whole entry, looked up): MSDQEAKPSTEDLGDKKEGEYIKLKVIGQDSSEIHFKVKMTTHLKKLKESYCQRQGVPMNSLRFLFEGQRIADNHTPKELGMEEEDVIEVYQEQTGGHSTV
# DNMT1 block – human DNMT1 methyltransferase inhibitors, primary screen, biochemical, molecular beacon, fluorescence, HinP1I cleavage, uHTS. DNA (cytosine-5)-methyltransferase 1 (Homo sapiens), P26358. inhibition (reported as % activation of signal), % at 10 µM. 0.83% of 360,000 active. AID 588458, 2011; in the data active = inhibition above about 50%
# NadD inh – inhibitors of S. aureus NadD, primary screen, biochemical, colorimetric, uHTS. purified NadD enzyme, colorimetric absorbance read-out. inhibition, % at 20 µM. 0.78% of 360,000 active. AID 602399, 2012; in the data active = inhibition above about 26%
# LMPTP inh – LMPTP phosphatase inhibitors, primary screen, biochemical, fluorescence intensity, uHTS. recombinant LMPTP-A, OMFP fluorogenic substrate. inhibition, % at 20 µM. 0.22% of 360,000 active. AID 651560, 2012;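 active = compounds that cut the enzyme signal by at least half of the control window in the single-dose screen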;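 note: plate controls were DMSO wells with enzyme plus substrate for no effect and substrate without enzyme for full effect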
#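 Test system: LMPTP-A phosphatase enzyme. Amount: LMPTP-A at 0.625 nM final in the reaction. Reagent: OMFP substrate, 400 µM final. Times: 50 min at room temperature. Signal: endpoint fluorescence intensity from OMFP dephosphorylation. Read-out basis: % inhibition. Benchmarks: no-enzyme and uninhibited controls.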
# STEP inh conf – STEP phosphatase inhibitor hit confirmation, biochemical, fluorescence intensity, single concentration | shares compounds with STEP inh | recombinant STEP, OMFP fluorogenic substrate | inhibition, % at 20 µM | 32% of 520 active; call rule not given here;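 note: 0% = enzyme with substrate plus DMSO and 100% = substrate without enzyme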
# NadD conf – inhibitors of S. aureus NadD, confirmation, biochemical, colorimetric, single concentration; inhibition, % at 20 µM; purified S. aureus NadD, colorimetric enzyme assay; AID 624309, 2012; shares compounds with NadD inh; 13% of 2,000 active; in the data active = inhibition mostly above about 42%, no sharp cut-off; inactive = mostly below about 42%
# Numbers without * were called inactive; x = no result given.
SMILES,Scp1 inh,STEP inh,SUMO1 PPI mod,DNMT1 block,NadD inh,LMPTP inh,STEP inh conf,NadD conf
O=C(O)c1cccc(NC(=S)NC(NC(=O)c2cccc([N+](=O)[O-])c2)C(Cl)(Cl)Cl)c1 (stereo unspecified),-8,63*,98*,-2,64*,-1,8,7
CCN(CC)C(=O)CC(c1ccccc1)c1ccco1 (stereo unspecified),-1,0,-1,2,-4,-1,x,x
CCOCCCNC(=O)c1ccccc1Br,-7,-4,-1,0,8,-1,x,x
Cc1ccc(C2CC(c3cccs3)=NN2C(=O)CSc2nc(=O)n3ccc(C)cc3n2)cc1 (stereo unspecified),x,2,-5,41,38*,5,x,51*
NC(=O)[C@@H]1CC2(CC(c3cccc(NC(=O)CC(c4ccccc4)c4ccccc4)c3)=NO2)CN1C(=O)COc1ccc(Cl)cc1 (stereo partly specified),-6,-1,2,-11,39*,2,x,27
O=C(N/N=C/c1cccnc1)c1ccc(NC(=O)c2ccc(Cl)cc2)cc1,3,53*,18,19,-13,9,11,x
Nc1nc2c(s1)CCCCCCCCCC2,4,1,6,6,15,13,x,x
CCCC(=O)N1CCC1(C)C(=O)Nc1ccc2scnc2c1 (stereo unspecified),x,-1,3,-1,-3,-1,x,x
CCCc1cc(C(=O)N2CCCC(C(=O)c3cccc4ccccc34)C2)n(C)n1 (stereo unspecified),-3,49*,-5,-1,-2,1,1,x
Cc1ccc(S(=O)(=O)N2C[C@]3(O)C[C@@H]4C(=O)N(c5ccccc5)C(=O)[C@@H]4C[C@]3(OC(=O)Nc3cccs3)C2)cc1,x,1,4,-2,8,1,x,x
Cn1cccc1/C=C1\SC(=S)N(NC(=O)c2ccccc2O)C1=O,-15,0,-13,2,1,4,x,x
CC(=O)OCC1OC(n2cc(F)c(=O)[nH]c2=O)C(OC(C)=O)C1OC(C)=O (stereo unspecified),-27,-2,-1,1,-4,-1,x,x
c1ccc(OCCNc2nc(NCC3CC3)nc3cc(-c4ccccc4)sc23)cc1,x,43*,-3,-15,33*,5,7,19
CCOc1ccc(C(=O)OCC(=O)Nc2ccc(SC(F)F)cc2)cc1OCC,-2,1,-6,1,-2,0,x,x
CN1CCc2c(sc(/N=C/c3c[nH]c4ccccc34)c2C(N)=O)C1,-8,51*,92*,-41,51*,67*,0,-13
CC(=O)N/C(=C\c1ccccc1)C(=O)OC/C=C/c1ccccc1,-2,0,-12,1,-2,1,x,x
COc1cccc(-c2cc(C(=O)Nc3nc4ccccc4s3)c3ccccc3n2)c1,10,71*,-4,-8,36*,3,41*,6
O=C(OCC(=O)c1ccc(Cl)cc1Cl)c1ccc2c(c1)C(=O)N(c1cccc3ncccc13)C2=O,5,6,-4,-5,43*,3,x,7
CCC1(C)NC(=O)N(CC(=O)Nc2sc3c(c2C(=O)OC)CCCCC3)C1=O (stereo unspecified),1,1,3,-6,4,1,x,x
O=C(O)c1cnn(-c2ccccc2)c1-c1ccncc1,37,2,4,28,-3,-1,x,x
